Compound activity from PubChem.
GRK2 aptamer HTS: inhibitors of human GRK2 displacing RNA aptamer | bead flow cytometry, FAM-aptamer displacement from GRK2 | inhibition of aptamer binding, % at 10 µM | 0.59% of 330,000 active;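 active means inhibition of aptamer binding above 40%, roughly 3 SD of noise, on plates passing a quality check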;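 further: median bead fluorescence of bound FAM aptamer so fluorescent compounds give negative values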
proCasp3 act: procaspase-3 (human) activation; activation, % at 8.5 µM; recombinant procaspase-3 D3A, Ac-DEVD-pNA absorbance 405 nm; 0.11% of 330,000 active; P42574;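 active means activation above the mean of all tested compounds plus 3 SD, cut at about 21% in these data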;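 further: 0% = DMSO alone and 100% = DMSO wells spiked with extra 5 µM PC-3 D3A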
Target sequence (P42574 whole entry D9A/D28A/D175A): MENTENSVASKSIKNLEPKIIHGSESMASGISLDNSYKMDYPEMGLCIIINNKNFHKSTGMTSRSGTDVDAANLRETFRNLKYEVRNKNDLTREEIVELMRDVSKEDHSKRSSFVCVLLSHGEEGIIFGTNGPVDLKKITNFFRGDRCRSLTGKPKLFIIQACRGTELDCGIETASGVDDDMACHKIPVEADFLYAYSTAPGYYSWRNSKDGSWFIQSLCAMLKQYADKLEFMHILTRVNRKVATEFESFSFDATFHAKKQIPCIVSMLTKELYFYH
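Evaluation: percent activation relative to control range; Material: Procaspase-3 D3A mutant, all three cleavage aspartates alanine; Compound: single dose, 8.5 µM nominal compound, 0.8% DMSO; Replication: one well per compound; Signal: absorbance at 405 nm, 0 and 120 min; Schedule: 1 h preincubation plus 2 h reaction at 25 °C.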
proCasp7 act: counter-screen: procaspase-7 (human) activation; recombinant procaspase-7, Ac-DEVD-pNA absorbance 405 nm; D23A/D198A/D206A triple mutant, cannot self-cleave; scale: DMSO 0, 5 µM enzyme 100; AID 463210; P55210; 0.093% of 330,000 active; activation, % at 8.5 µM;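 active means percent activation above the screen-wide mean plus 3 SD, cut at about 25% in these data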
Target sequence (P55210 whole entry D23A/D198A/D206A): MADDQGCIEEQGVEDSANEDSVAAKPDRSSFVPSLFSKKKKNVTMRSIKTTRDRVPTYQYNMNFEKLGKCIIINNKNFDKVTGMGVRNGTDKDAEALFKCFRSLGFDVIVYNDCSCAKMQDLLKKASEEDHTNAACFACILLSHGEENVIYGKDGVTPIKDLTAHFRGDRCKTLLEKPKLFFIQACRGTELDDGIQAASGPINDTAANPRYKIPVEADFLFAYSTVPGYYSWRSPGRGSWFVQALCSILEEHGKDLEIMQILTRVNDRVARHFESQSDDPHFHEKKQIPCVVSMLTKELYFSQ
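Assay system: Uncleavable procaspase-7 mutant enzyme; Input: 2 µM procaspase-7 mutant as dispensed; Also added: DEVD-pNA substrate; Medium: Zinc-free HEPES pH 7.4 with 300 mM NaCl, 0.01% Triton X-100; Timing: 1 h compound preincubation, 2 h substrate cleavage, 25 °C; Measured by: Epi-absorbance of released pNA at 405 nm, two timepoints.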
T cell HTS: T cell immune modulators affecting CD8 T cell-vesicle binding; 0.068% of 330,000 active; AID 2052; 2C CD8+ T cell-vesicle binding, flow cytometry; active compounds read low; response (vesicle binding), % at 7 µM;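 active means response, share of CD8 T cells binding vesicles, and their 90th percentile fluorescence all below set limits, cut at about 80% in these data, passing the limit was not always enough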;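 further: values below 100% mean blocked vesicle binding to the CD8+ T cells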
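Benchmarks: naked versus QL9-loaded vesicles / Assay system: purified 2C TCR transgenic mouse naive CD8+ T cells / Technique: high-throughput flow cytometry with anti-B7-1 and anti-CD8 staining / Timing: Cell–vesicle co-incubation 1.5 h at 37 °C, staining 20 min on ice / Read-out: percent CD8+ FL2 mean versus row control / Probe or stimulus: QL9-loaded Drosophila micro-vesicles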
aDG glyco up: alpha-DG glycosylation activation | activation, % at 10 µM | 0.22% of 360,000 active | Pro5-aDG cells, alpha-DG glycosylation AlphaScreen (IIH6); 0% Pro5, 100% B10-LARGE cell signal;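 active means activation of at least 8% versus controls, or a plate z-score of at least 8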;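 further: Pro5 are CHO cells carrying HIG-tagged alpha-DG that lacks glycosylation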
CaV13 ICDI inh: Disruptors of the CACNA1D IQ motif to Ca2+-dependent inactivation inhibitor domain association, primary screening, Förster resonance energy transfer in intact living …. HEK cells, CFP/YFP FRET ICDI-IQ, plate reader, 10 min; percent FRET-ratio fall versus neutral wells. inhibition, % at 12.3 µM. 0.098% of 340,000 active;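 active means mean replicate inhibition of at least 30% and at least 1% of replicates passing that level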;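 further: 0% = median of the neutral control wells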
GRK2 CP1: confirmation of human GRK2 inhibitors displacing RNA aptamer; shares compounds with GRK2 aptamer HTS; bead-bound GRK2, FAM-aptamer displacement, flow cytometry; aptamer displacement, % at 10 µM; 4% of 2,000 active; AID 504451;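 active means aptamer displacement above 40%, near three times the noise of non-fluorescent compounds, on plates passing quality checks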;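 further: negative values mostly reflect intrinsic compound fluorescence rather than true enhancement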
FAM quench CP1: aptamer fluorescence quenching in GRK2 counter-screen; 2,000 tested, under 10 active; fluorescence response (% of DMSO), % at 10 µM; shares compounds with GRK2 aptamer HTS; Carboxyfluorescein RNA aptamer on beads, flow cytometry quenching; active compounds read low; AID 504580;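 active means compounds that quench the bead-bound fluorescent RNA probe, cutting fluorescence to under half of the solvent control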;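 further: counterscreen run without GRK2 so only probe quenching by compound is measured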
GRK2 CP2: human GRK2 inhibition confirmation, cherry pick 2 | bead-bound GRK2, FAM-aptamer displacement, flow cytometry | AID 504782 | inhibition of aptamer binding, % at 10 µM | shares compounds with GRK2 aptamer HTS | 360 tested, under 10 active;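 active means inhibition of aptamer binding above 40%, about triple the noise seen with nonglowing compounds, on plates passing quality control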;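 further: negative values mostly come from compounds that fluoresce themselves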
FAM quench CP2: aptamer fluorescence quenching in GRK2 counter-screen; shares compounds with GRK2 aptamer HTS; carboxyfluorescein RNA aptamer beads, flow cytometry quenching; active compounds read low; fluorescence response vs DMSO, % at 10 µM; 360 tested, under 10 active;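 active means response vs DMSO under 50%, meaning signal dropped by over half, treated as fluorescence quencher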;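 further: labelled aptamer on streptavidin beads without GRK2 as a quench counter-screen; 100% = bead fluorescence of DMSO wells and lower means quenching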
Numbers without * were called inactive; . = no result given. Rows were chosen to be rich in hits. Some 1.1% of all compounds tested hit in one or more screens of this group.

SMILES	GRK2 aptamer HTS	proCasp3 act	proCasp7 act	T cell HTS	aDG glyco up	CaV13 ICDI inh	GRK2 CP1	FAM quench CP1	others
COC(=O)c1[nH]c2c(c1C)C(=O)CCC2	19.0	-7.9	14.2	398.5	0.0	-2.2	0.8	92.8
COC(=O)C1=C(C)N(Cc2ccccc2C(F)(F)F)C(=NCc2cc(OC)c(OC)c(OC)c2)NC1c1cccc(C(F)(F)F)c1 (stereo not drawn)	.	.	.	.	.	-9.6	.	.
CCCn1c(SC(C)C(=O)NCC2CCCO2)nc2sc3c(c2c1=O)CCC3 (stereo not drawn)	1.0	-2.5	0.7	191.6	-0.2	-1.2	.	.	GRK2 CP2=-7.8;FAM quench CP2=98.0
O/C(=C\Sc1nnc(Cc2ccccc2)o1)c1ccc(F)cc1	49.0*	5.9	1.7	117.9	-0.1	.	.	94.1
COc1ccc(CNC(=O)C2COc3ccccc3O2)c(OC)c1 (stereo not drawn)	4.0	-5.3	-4.1	289.1	-0.1	-9.0	-2.6	99.0
COc1ccc(CCNC(=O)CSc2ccc3nnc(CCNC(=O)c4ccc(C)cc4)n3n2)cc1OC	61.0*	11.8	-4.1	449.3	0.0	-2.4	.	.	GRK2 CP2=-10.4;FAM quench CP2=99.0
COc1ccc(NC(=O)CCS(=O)(=O)c2ccccc2)c(OC)c1	2.0	1.4	4.6	420.5	-0.1	-4.9	.	.
CN(C)CCCNC1=CC(=O)CC(c2ccccc2)C1 (stereo not drawn)	80.0*	4.8	2.1	817.2	-0.1	-2.3	-0.8	104.0
O=C(c1ccc(F)cc1)c1cc2ccc(O)cc2oc1=O	0.0	-10.3	-11.5	274.7	-0.2	0.9	.	.
CSc1ccc(/C=C/C(=O)c2ccc(NC(C)=O)cc2)cc1	88.0*	-6.6	8.8	573.0	-0.1	-7.1	-4.1	96.4
COC(=O)[C@]12C[C@H](CC(=O)N3CCC(c4ccccc4)CC3)C(=O)N(Cc3ccccc3)C1=C[C@H](C(C)(C)C)O[C@@H]2C	.	.	.	.	.	-9.4	.	.
Cc1cccc(NC(=O)c2csnn2)n1	34.0	-8.4	-4.0	117.1	-0.2	-5.2	-3.2	98.4
C=CCNC(=S)NC1CC(C)(C)NC(C)(C)C1	0.0	7.6	6.0	245.5	0.4	-2.1	.	.
O=C1CN(C(=O)c2ccccn2)c2ccccc2N1	0.0	4.0	1.8	552.9	-0.1	-0.3	.	.
O=C(O)c1c2c(nc3ccc(F)cc13)CCC2	72.0*	7.6	9.1	.	-0.2	-4.5	-2.1	98.0
CC1CCCCN1C(=O)Cn1cc(C(=O)c2ccco2)c2ccccc21 (stereo not drawn)	97.0*	-3.2	12.8	159.4	0.0	-6.4	2.0	97.9
COCC1CCN(C(=O)c2cc(COc3cc(C)c(Cl)c(C)c3)on2)C1 (stereo not drawn)	2.0	7.3	-7.0	285.8	0.0	-3.0	.	.
Cc1cc(N2CCN(C(=O)OC(C)(C)C)C[C@H]2C)ccc1N1C[C@@H](C)O[C@@H](C)C1	.	.	.	.	.	-6.2	.	.
O=C(CNC(=O)C1CC(=O)N(c2cccc3ccccc23)C1)Nc1ccccc1Br (stereo not drawn)	4.0	6.8	1.2	314.5	0.5	-3.8	.	.
